Pemphigus Ab inh – inhibitors of pemphigus antibody binding to DSG3, primary screen, biochemical, bead-based, flow cytometry, scFv-GFP; AID 588358, 2011; Desmoglein-3 (Homo sapiens), P32926; binding (percent of control), % at 10 µM; actives 0.48% (n = 310,000); DSG3-coupled beads, scFv-anti-DSG3-GFP binding; stronger effect = lower value;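 active means binding more than 3 SD below its plate's average and above zero; inconclusive means below that plate limit but binding exactly zero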;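 further: hits lower antibody fragment binding to DSG3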
Target sequence (P32926 whole entry, looked up, the tested form may be a part): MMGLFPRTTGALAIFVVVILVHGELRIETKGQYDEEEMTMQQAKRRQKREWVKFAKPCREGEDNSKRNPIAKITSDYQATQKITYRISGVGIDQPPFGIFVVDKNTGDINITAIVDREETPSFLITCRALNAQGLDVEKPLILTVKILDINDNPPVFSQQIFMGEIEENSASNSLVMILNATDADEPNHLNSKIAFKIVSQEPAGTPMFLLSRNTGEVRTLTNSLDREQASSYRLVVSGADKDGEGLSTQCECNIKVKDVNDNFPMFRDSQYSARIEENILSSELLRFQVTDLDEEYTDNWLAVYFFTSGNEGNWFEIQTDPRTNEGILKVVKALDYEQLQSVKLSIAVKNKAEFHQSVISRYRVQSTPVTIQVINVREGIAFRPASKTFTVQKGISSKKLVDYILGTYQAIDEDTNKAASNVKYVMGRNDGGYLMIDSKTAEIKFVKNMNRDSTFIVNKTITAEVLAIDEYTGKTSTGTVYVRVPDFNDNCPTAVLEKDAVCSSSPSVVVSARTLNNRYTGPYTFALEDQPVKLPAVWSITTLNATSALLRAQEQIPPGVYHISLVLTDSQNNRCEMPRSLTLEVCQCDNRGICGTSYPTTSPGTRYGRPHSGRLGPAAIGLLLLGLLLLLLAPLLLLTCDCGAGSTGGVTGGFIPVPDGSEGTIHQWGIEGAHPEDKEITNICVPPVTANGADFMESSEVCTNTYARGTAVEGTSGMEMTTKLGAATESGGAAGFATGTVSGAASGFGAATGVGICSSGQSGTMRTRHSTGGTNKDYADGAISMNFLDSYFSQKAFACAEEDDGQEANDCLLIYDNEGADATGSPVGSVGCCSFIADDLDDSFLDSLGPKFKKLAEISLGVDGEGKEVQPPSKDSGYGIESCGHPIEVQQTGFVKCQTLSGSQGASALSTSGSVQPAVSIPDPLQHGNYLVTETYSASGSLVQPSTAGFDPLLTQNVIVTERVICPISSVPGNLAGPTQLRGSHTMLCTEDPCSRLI
Myeloid diff 2 – induction of myeloid progenitor differentiation, primary screen, cell-based, flow cytometry, MLPCN library; ER-HoxA9 myeloid progenitors, lysozyme-GFP differentiation; calls only at 10 µM; actives 1% (n = 360,000);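 active means normalized GFP-positive differentiation at or above the plate's own cutoff, the solvent-only control mean plus 3 SD; inconclusive means no clear call, values can overlap the other calls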;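 further: cells exposed to compound for four days before flow analysis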
Vif imaging – HIV Vif self-association inhibitors, primary screen, imaging, HEK293T, single point | actives 0.35% (n = 340,000) | inhibition, % at 7.49 µM | HEK293T cells, Vif self-association by quenched fluorescence, 24 h; in the data active means inhibition above about 50%, passing the limit was not always enough; inconclusive means no clear call, values can overlap the other calls; inactive means below about 31%
T cell modulator – modulators of CD8 T cell-vesicle binding, primary screen, mouse 2C CD8+ T cells, flow cytometry; 2C CD8+ T cell-vesicle binding; stronger effect = lower value; response (vesicle binding), % at 7 µM; actives 0.068% (n = 330,000); AID 2052, 2009;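 active means response, share of CD8 T cells binding vesicles, and their 90th percentile fluorescence all below set limits, cut at about 80% in these data, passing the limit was not always enough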;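 further: values below 100% mean blocked vesicle binding to the CD8+ T cells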
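Assay system – 2C mouse CD8+ T cells · Also added – QL9-loaded Drosophila micro-vesicles · Timing – Cell–vesicle co-incubation 1.5 h at 37 °C, staining 20 min on ice · Signal – flow cytometry of vesicle-bound cells · Measure – percent CD8+ FL2 mean versus row control · Controls – Peptide-free naked vesicles (low) and QL9 vesicles with 0.7% DMSO vehicle (high)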
Myeloid diff – inducers of myeloid progenitor differentiation, confirmation, cell-based, GFP/Mac1 flow cytometry, cherry pick 01; shares compounds with Myeloid diff 2; ER-HoxA9 myeloid progenitors, GFP/Mac1 double-positive flow; calls only; actives 2% (n = 2,300); AID 651706, 2012;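 active means share of green or green-and-red cells above 9 and 9% in run 1 or 4 and 3% in run 2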
GFP autofluor – counter-screen for myeloid differentiation promoters: compound fluorescence; shares compounds with Myeloid diff 2; ER-HoxA9 myeloid progenitors, no estrogen, GFP autofluorescence flow cytometry; vehicle wells 0%, positive control 100%; fluorescence response, % (no concentration beside the values); actives 7.4% (n = 2,300); AID 651707;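 active means over 5% cells positive for green fluorescent reporter, or over 2% positive for both it and APC stain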;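 further: range taken on the double positive population between DMSO and positive control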
* hit, by the source's call; i = inactive; ? = inconclusive; . = no result given; + = active, no number; ! = a repeat was not active. A selection: hits, their analogues and other compounds. The true share with any hit is near 1.7%.

SMILES | Pemphigus Ab inh | Myeloid diff 2 | Vif imaging | T cell modulator | Myeloid diff | GFP autofluor
O=C(C=Cc1ccccc1)c1c[nH]c2ccccc2c1=O | 83 | ? | 37 | . | . | .
CCN(CC)CCN(C(=O)CCS(=O)(=O)c1ccccc1)c1nc2cc3c(cc2s1)OCO3 | . | i | 6 | 126 | . | .
Cn1c(/C(C#N)=C/c2cccc(O)c2)nc2ccccc21 | 105 | i | 18 | 230 | . | .
N#Cc1c(NC(=O)CCn2cnc3ccccc3c2=O)oc(-c2ccccc2)c1-c1ccccc1 | 98 | i | -12 | 281 | i | 0
CC(C)COC(=O)c1ccc2c(c1O)C(=O)c1ccccc1C2=O | 93 | i | -3 | 178 | i | 6.1*
COc1cc(S(=O)(=O)N2CCOCC2)cc(C(=O)OCC(=O)NCc2ccco2)c1OC | 104 | i | 3 | 244 | . | .
CCCN1C(=O)c2cccc3c(N4CCCCC4)ccc(c23)C1=O | 123 | + | 7 | 348 | i | 1
CCS(=O)(=O)N1N=C(c2cccc(NS(C)(=O)=O)c2)CC1c1ccccc1 (configuration not stated) | 314 | + | 15 | 438 | i | 97*
COc1cccc(Oc2c(C)oc3c(CN4CCCC4)c(O)ccc3c2=O)c1 | 100 | i | -30 | 290 | i | 0
CCc1nnc(NS(=O)(=O)c2ccc(NC(=S)NC(=O)c3cccnc3)cc2)s1 | 107 | + | 2 | 300 | i | 1
NS(=O)(=O)c1ccc(Nc2ncccc2[N+](=O)[O-])cc1 | 101 | + | 6 | 744 | i | 0
CC1(C)CC(=O)C2=C(C1)N(Cc1ccco1)C(=O)C2(NC(=O)C1CCCCC1)C(F)(F)F (configuration not stated) | . | i | 17 | 565 | i | 0
Cc1cc(C(=O)COC(=O)Cc2n[nH]c(=O)c3ccccc23)c(C)n1-c1ccc2c(c1)OCO2 | . | + | -4 | 197 | i | 1
CCOC(=O)[C@]12CCCC=C1N(Cc1ccc(Cl)cc1Cl)C(=O)[C@H](CC(=O)NCc1ccc(OC)c(OC)c1)C2 | . | i | . | . | . | .
Cc1ccc2cc(C#N)c(SCC(=O)NNC(=O)Cc3ccccc3)nc2c1 | 99 | + | -3 | . | i | 0
CSc1nc(C)cc(C)c1C#N | 98 | + | -3 | 138 | i | 0
O=C1CSC(=Nc2ccc(F)cc2)N1 | 86 | + | -1 | 217 | i | 0
Cc1ccc(C(=O)NCC(=O)OCC(=O)c2cc(C)n(Cc3ccco3)c2C)cc1 | 113 | i | -4 | 208 | . | .
CC1(C)CC(C(CCN(Cc2ccccc2)C(=O)c2ccco2)c2ccc(F)cc2)CCO1 (configuration not stated) | 99 | i | 0 | 414 | . | .
C=CCn1cnnc1SCC(=O)N(C1CCCCC1)C1CCS(=O)(=O)C1 (configuration not stated) | 98 | i | 4 | 409 | i | 0
N=C1S/C(=C\c2ccccc2F)C(=O)N1c1ccc(F)cc1 | 88 | i | -5 | 354 | . | .
CC(=O)c1ccccc1OC(=O)c1ccco1 | 102 | + | -6 | 271 | i | 0
COc1ccc(N2CCN(C(CNC(=O)C(=O)NCC(OC)OC)c3ccco3)CC2)cc1 (configuration not stated) | 102 | i | 2 | 124 | . | .
CN(CC(=O)Nc1cccc(F)c1)C(=O)CC1CC2CCC1C2 (configuration not stated) | . | i | -6 | 439 | . | .
CCNC(=O)C1(C)CCN(C(=O)c2cccc(C#N)c2)C1 (configuration not stated) | . | i | -3 | . | . | .
SMILES | Pemphigus Ab inh | Myeloid diff 2 | Vif imaging | T cell modulator | Myeloid diff | GFP autofluor
CCc1nc(OCc2ccccc2)c2sc3nc4c(cc3c2n1)COC(C)(C)C4 | 101 | i | 6 | 649 | i | 0
CS(=O)(=O)Nc1ccc(C(=O)N2CC(=O)Nc3ccccc32)cc1 | 100 | i | 7 | 195 | . | .
O=C(Cn1cccc1C(=O)c1ccccc1)NCc1cccs1 | 107 | i | -1 | 329 | i | 0
Cc1ccc(CNC(=O)C2CC=CCC2C(=O)O)cc1 (configuration not stated) | 101 | i | 0 | 141 | . | .
CCc1nc2ccc(C(=O)N3CCN(C(=O)c4ccco4)CC3)cn2c1N(CC)Cc1cccc(Br)c1 | . | i | -7 | . | . | .
COc1ccc(OC)c(CN2C(=O)c3ccccc3C2c2nnnn2-c2c(C)cccc2C)c1 (configuration not stated) | . | i | . | . | . | .
Cn1c(N=Nc2ccccc2)nc2ccccc21 | 98 | i | -4 | 344 | i | 0
Cc1cccc(NC(=O)CC2CCC2)c1 | 108 | i | 17 | 469 | i | 0
O=C(C[C@@H]1CC[C@H](NC(=O)Nc2ccc(F)cc2)[C@@H](CO)O1)NCc1cccc(F)c1 | . | i | . | . | . | .
Cc1cc(=O)c2c([nH]1)c(C)cc1[nH]c(C)c(C)c12 | 101 | i | 2 | 341 | i | 0
CCCC1NC(=O)c2cc3ccccc3cc2-n2c1nc1ccc(C)cc1c2=O (configuration not stated) | . | i | -4 | . | . | .
O=C(NC1CCCCC1)C(c1ccnc2ccccc12)n1c(=O)c(-c2ccccc2)nc2ccccc21 (configuration not stated) | . | i | . | . | . | .
Clc1cccc(OCc2nc(-c3ccncc3)n[nH]2)c1 | 109 | i | -1 | 276 | i | 0
COC(=O)C1=CN(Cc2ccc(OC)c(OC)c2)C=C(C(=O)OC)C1c1cccc(F)c1 | 96 | + | -12 | 229 | i | 2
COC(=O)c1cc2c(=O)c3ccccc3oc2nc1/C=C/N(C)C | 117 | + | -11 | 178 | + | 1
CC(=O)Nc1nc(C)nc(-c2ccccc2OC(C)=O)n1 | 100 | i | -5 | 249 | . | .
Cc1ccc(N(C)C(=O)c2cc(S(=O)(=O)N3CCc4ccccc43)cn2C)cc1 | 104 | i | . | 379 | . | .
CC(C)N(C(=O)[C@H]1C[C@H](CC(=O)NCCN2CCOCC2)C(=O)N2CCc3c([nH]c4cc(-c5ccco5)ccc34)[C@]12C)C(C)C | 105 | i | -2 | . | . | .
CN1C(=O)/C(=C/c2cn(CC(=O)N3CCCCC3)c3ccccc23)NC1=S | ? | + | -11 | i | i | 97*
